# Measurements as given in publication PMC4277207 (ChemMedChem, 2014).
# Like-named read-outs stand apart in the source and are kept apart here.
# Key:
# [1] = tested on: D1-like receptor (D1 and D5); assay: [3H]SCH 23390 binding assay, rat striatal membranes; details: ratio of Ki values, rat brain preparation
# [2] = tested on: D2-like receptor (D2, D3, and D4); assay: [3H]spiperone binding assay, rat striatal; details: ratio of Ki values, rat brain preparation
# Summary of the method: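 The D2-like assay used [3H]spiperone at 0.2 nM on caudate-putamen membranes at 1.5 mg o.w.w./mL, in agonist-optimised Tris-HCl/KCl/MgCl2/CaCl2 buffer at pH 7.4. Nonspecific binding was set with 1 μM (+)-butaclamol, and KD was 0.4 nM. For two-site curves, the high-affinity Ki is reported. […] Values are means of 3–6 determinations.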
# [3] = assay type: in vitro ADME
SMILES,Selectivity D1-like/D3 [1],Selectivity D2-like/D3 [2],other results
"CCCN(CC[C@]1(O)C[C@H](NC(=O)c2cccc(Cl)c2)C1)[C@H]1CCc2nc(N)sc2C1 (relative stereo) [Compound 13, N-(cis-3-(2-(((S)-2-Amino-4,5,6,7-tetrahydrobenzo[d]thiazol-6-yl)(propyl)-amino)ethyl)-3-hydroxycyclobutyl)-3-chlorobenzamide]","49,482",175,
"CCCN(CC[C@]1(O)C[C@@H](NC(=O)c2cccc(F)c2)C1)[C@H]1CCc2nc(N)sc2C1 (relative stereo) [Compound 16, N-(cis-3-(2-(((S)-2-Amino-4,5,6,7-tetrahydrobenzo[d]thiazol-6-yl)(propyl)amino)-ethyl)-3-hydroxycyclobutyl)-3-fluorobenzamide]","29,789",138,
"CCCN(CC[C@]1(O)C[C@H](NS(=O)(=O)c2ccccc2OC)C1)[C@H]1CCc2nc(N)sc2C1 (relative stereo) [Compound 25, N-(cis-3-(2-(((S)-2-Amino-4,5,6,7-tetrahydrobenzo[d]thiazol-6-yl)(propyl)amino)-ethyl)-3-hydroxycyclobutyl)-2-methoxybenzenesulfonamide]",800,75,
"CCCN(CC[C@]1(O)C[C@@H](NS(=O)(=O)c2ccccc2Cl)C1)[C@H]1CCc2nc(N)sc2C1 (relative stereo) [Compound 28, N-(cis-3-(2-(((S)-2-Amino-4,5,6,7-tetrahydrobenzo[d]thiazol-6-yl)(propyl)amino)-ethyl)-3-hydroxycyclobutyl)-2-chlorobenzenesulfonamide]","160,847",485,
"CCCN(CC[C@]1(O)C[C@@H](NS(=O)(=O)c2cccc(Cl)c2)C1)[C@H]1CCc2nc(N)sc2C1 (relative stereo) [Compound 29, N-(cis-3-(2-(((S)-2-Amino-4,5,6,7-tetrahydrobenzo[d]thiazol-6-yl)(propyl)amino)-ethyl)-3-hydroxycyclobutyl)-3-chlorobenzenesulfonamide]","27,200",28,
"CCCN(CCC1(O)CC(NC(=O)c2ccccc2)C1)[C@H]1CCc2nc(N)sc2C1 (stereo in doubt) [Compound 11, N-(cis-3-(2-(((S)-2-Amino-4,5,6,7-tetrahydrobenzo[d]thiazol-6-yl)(propyl)amino)-ethyl)-3-hydroxycyclobutyl)benzamide]","2,662",301,
"CCCN(CCC1(O)CC(NC(=O)c2ccccc2Cl)C1)[C@H]1CCc2nc(N)sc2C1 (stereo in doubt) [Compound 12, N-(cis-3-(2-(((S)-2-Amino-4,5,6,7-tetrahydrobenzo[d]thiazol-6-yl)(propyl)amino)-ethyl)-3-hydroxycyclobutyl)-2-chlorobenzamide]","80,161",117,
"CCCN(CCC1(O)CC(NC(=O)c2ccc(Cl)cc2)C1)[C@H]1CCc2nc(N)sc2C1 (stereo in doubt) [Compound 14, N-(cis-3-(2-(((S)-2-Amino-4,5,6,7-tetrahydrobenzo[d]thiazol-6-yl)(propyl)amino)-ethyl)-3-hydroxycyclobutyl)-4-chlorobenzamide]","9,751",157,
"CCCN(CCC1(O)CC(NC(=O)c2ccc(F)cc2)C1)[C@H]1CCc2nc(N)sc2C1 (stereo in doubt) [Compound 17, N-(cis-3-(2-(((S)-2-Amino-4,5,6,7-tetrahydrobenzo[d]thiazol-6-yl)(propyl)amino)-ethyl)-3-hydroxycyclobutyl)-4-fluorobenzamide]","56,180",412,
"CCCN(CCC1(O)CC(NC(=O)c2ccccc2OC)C1)[C@H]1CCc2nc(N)sc2C1 (stereo in doubt) [Compound 19, N-(cis-3-(2-(((S)-2-Amino-4,5,6,7-tetrahydrobenzo[d]thiazol-6-yl)(propyl)amino)-ethyl)-3-hydroxycyclobutyl)-2-methoxybenzamide]","44,500",160,
"CCCN(CCC1(O)CC(NC(=O)c2ccc(-c3noc(C)n3)cc2)C1)[C@H]1CCc2nc(N)sc2C1 (stereo in doubt) [Compound 22, N-(cis-3-(2-(((S)-2-amino-4,5,6,7-tetrahydrobenzo[d]thiazol-6-yl)(propyl)amino)-ethyl)-3-hydroxycyclobutyl)-4-(5-methyl-1,2,4-oxadiazol-3-yl)benzamide]","20,000","15,208",
"CCCN(CCC1(O)CC(NS(=O)(=O)c2ccccc2)C1)[C@H]1CCc2nc(N)sc2C1 (stereo in doubt) [Compound 24, N-(cis-3-(2-(((S)-2-Amino-4,5,6,7-tetrahydrobenzo[d]thiazol-6-yl)(propyl)amino)-ethyl)-3-hydroxycyclobutyl)benzenesulfonamide]","30,000",42,
"CCCN(CCC1(O)CC(NS(=O)(=O)c2cccc(OC)c2)C1)[C@H]1CCc2nc(N)sc2C1 (stereo in doubt) [Compound 26, N-(cis-3-(2-(((S)-2-Amino-4,5,6,7-tetrahydrobenzo[d]thiazol-6-yl)(propyl)amino)-ethyl)-3-hydroxycyclobutyl)-3-methoxybenzenesulfonamide]","22,812",98,
"CCCN(CCC1(O)CC(NS(=O)(=O)c2ccc(OC)cc2)C1)[C@H]1CCc2nc(N)sc2C1 (stereo in doubt) [Compound 27, N-(cis-3-(2-(((S)-2-Amino-4,5,6,7-tetrahydrobenzo[d]thiazol-6-yl)(propyl)amino)-ethyl)-3-hydroxycyclobutyl)-4-methoxybenzenesulfonamide]","1,631",65,
"CCCN(CCC1(O)CC(NS(=O)(=O)c2ccc(Cl)cc2)C1)[C@H]1CCc2nc(N)sc2C1 (stereo in doubt) [Compound 30, N-(cis-3-(2-(((S)-2-Amino-4,5,6,7-tetrahydrobenzo[d]thiazol-6-yl)(propyl)amino)-ethyl)-3-hydroxycyclobutyl)-4-chlorobenzenesulfonamide]","17,654",205,
CCCN(CCC1(O)CC(NC(=O)c2ccc3ccccc3c2)C1)[C@H]1CCc2nc(N)sc2C1 (stereo partly drawn) [Compound 3],,,Percentage remaining of compounds in human liver microsomes ([3]; 0 h): 100%; Percentage remaining of compounds in human liver microsomes ([3]; 5 min): 79.2%; Percentage remaining of compounds in human liver microsomes ([3]; 10 min): 49.9%; Percentage remaining of compounds in human liver microsomes ([3]; 0.25 h): 34.9%; Percentage remaining of compounds in human liver microsomes ([3]; 0.5 h): 11.7%; Percentage remaining of compounds in human liver microsomes ([3]; 1 h): 2.1%
